Screening data from PubChem BioAssay.
Compounds with a hit are over-represented: about 9.6% of the library has one in this group of screens.
HCT116 PTEN-null: growth suppression of PTEN-null HCT116, primary screen, cell-based, CellTiter-Glo. AID 827, 2007. actives 1.2% (n = 140,000). HCT116 PTEN-null viability, 60 h; hits give low values. viability, % at 10 µM;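 active = viability at or below a set limit, 4 SD under the median of all tested compounds, cut at about 3.7% in these data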;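 also: PTEN knockout HCT116 line with beta catenin targeted HCT116 as companion control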
TNAP inh noacc: human TNAP enzyme inhibitors, primary screen, biochemical, luminescent, no phosphate acceptor, uHTS; Alkaline phosphatase, tissue-nonspecific isozyme (Homo sapiens), P05186; purified TNAP, CDP-star luminescence, 30 min; inhibition, % at 20 µM; actives 0.26% (n = 200,000);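 active = tissue-nonspecific alkaline phosphatase inhibition above about 50% at 20 µM in the single-dose screen, limit read from the data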
Target sequence (P05186 whole entry, looked up): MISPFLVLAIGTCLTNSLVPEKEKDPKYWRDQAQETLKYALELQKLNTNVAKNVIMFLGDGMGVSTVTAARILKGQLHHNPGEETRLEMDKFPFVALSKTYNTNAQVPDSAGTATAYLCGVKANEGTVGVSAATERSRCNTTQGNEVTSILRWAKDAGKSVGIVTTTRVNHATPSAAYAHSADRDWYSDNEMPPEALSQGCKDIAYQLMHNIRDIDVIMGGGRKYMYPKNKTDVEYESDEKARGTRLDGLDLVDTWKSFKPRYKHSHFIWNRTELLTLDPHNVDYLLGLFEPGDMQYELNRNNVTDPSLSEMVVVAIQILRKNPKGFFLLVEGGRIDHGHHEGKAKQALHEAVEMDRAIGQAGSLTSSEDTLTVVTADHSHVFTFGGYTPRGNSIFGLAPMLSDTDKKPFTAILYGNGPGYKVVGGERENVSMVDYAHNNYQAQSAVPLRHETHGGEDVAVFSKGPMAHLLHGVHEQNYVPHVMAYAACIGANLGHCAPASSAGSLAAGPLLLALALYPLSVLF
bCat KO growth: primary screen for growth suppressors in beta-catenin knockout HCT116 cells (colon tumor, human); viability, % at 10 µM; actives 1.5% (n = 140,000); AID 818, 2007; HCT116 beta-catenin knockout viability, CellTiter-Glo, 60 h; hits give low values;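 active = viability at or under a set limit, the compound median less 4 SD, cut at about 6% in these data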
Lmaj promast: Leishmania major promastigote growth inhibition, primary screen. inhibition, % at 10 µM. AID 1063, 2008. Leishmania major promastigotes, resazurin fluorescence viability. actives 9% (n = 200,000); in the data active = inhibition above about 50%;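 also: promastigotes grown with compound for 44 hours at 28 °C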
TNAP act hiacc: TNAP activators at high phosphate acceptor level, primary screen, biochemical, luminescence, uHTS. Alkaline phosphatase, tissue-nonspecific isozyme (Homo sapiens), P05186. purified TNAP, CDP-star luminescence, 1 M DEA, 30 min; hits give high values; 0 = EDTA background, 1 = DMSO-only activity. activation factor at 20 µM. 200,000 tested, under 10 active;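 active = activation factor at least 2 at 20 µM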
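system = human TNAP | amount = enzyme diluted 1/800 final | reagent = 100 µM CDP-star substrate | signal = luminescent substrate turnover signal | dosing = one dose, 20 µM | benchmarks = EDTA negative control, DMSO positive control | measure = activation factor | timing = 30 min reaction, room temperature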
TNAP inh hi DEA: human TNAP enzyme inhibitors, primary screen, biochemical, luminescent, high phosphate acceptor level, uHTS; Alkaline phosphatase, tissue-nonspecific isozyme (Homo sapiens), P05186; purified TNAP, CDP-star luminescence, 1 M DEA; inhibition, % at 20 µM; actives 0.03% (n = 200,000); AID 1135, 2008;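 active = over 50% inhibition of tissue-nonspecific alkaline phosphatase at 20 µM in the single-dose screen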
Numbers stand for hits.

What do the screens show for `CCC(C)NCCCOc1ccc(Cl)cc1C(C)(C)C` (centres undefined)?
HCT116 PTEN-null: inactive; TNAP inh noacc: inactive; bCat KO growth: inactive; Lmaj promast: 99.7; TNAP act hiacc: inactive; TNAP inh hi DEA: inactive

What do the screens show for `CN(C(=O)COC(=O)c1ccc2ccccc2n1)C1CCS(=O)(=O)C1` (centres undefined)?
TNAP inh noacc: inactive; Lmaj promast: inactive; TNAP act hiacc: inactive; TNAP inh hi DEA: inactive

Results for CSc1ccc(-c2nc(CN3CCCCC3c3cccnc3)c(C)o2)cc1 (centres undefined) ?
TNAP inh noacc: inactive; Lmaj promast: 50.8; TNAP act hiacc: inactive; TNAP inh hi DEA: inactive

Results for O=C(NCCCn1ccnc1)c1noc2c1CCc1ccccc1-2 ?
HCT116 PTEN-null: inactive; TNAP inh noacc: inactive; bCat KO growth: inactive; Lmaj promast: 88; TNAP act hiacc: inactive; TNAP inh hi DEA: inactive

What do the screens show for `O=C(O)C1CCC(Cn2c(SCc3cc(=O)n4ccccc4n3)nc3ccsc3c2=O)CC1` (centres undefined)?
TNAP inh noacc: inactive; Lmaj promast: inactive; TNAP act hiacc: inactive; TNAP inh hi DEA: inactive

What do the screens show for `CCC(c1nnnn1C1CCCCC1)N(Cc1ccco1)Cc1cc2ccc(OC)cc2[nH]c1=O` (centres undefined)?
HCT116 PTEN-null: inactive; TNAP inh noacc: inactive; bCat KO growth: 3.0; Lmaj promast: 74; TNAP act hiacc: inactive; TNAP inh hi DEA: inactive

How did COc1ccc(CCNC(=O)c2cc(C(=O)c3cc(Cl)ccc3O)cn(CCc3ccc(OC)cc3)c2=O)cc1 do in these assays?
HCT116 PTEN-null: inactive; TNAP inh noacc: inactive; bCat KO growth: inactive; Lmaj promast: 99; TNAP act hiacc: inactive; TNAP inh hi DEA: inactive

How did CC(C)(C)NC(=O)Cn1c(=O)oc2cc(S(=O)(=O)N3CCc4ccccc43)ccc21 do in these assays?
HCT116 PTEN-null: inactive; TNAP inh noacc: inactive; bCat KO growth: inactive; Lmaj promast: 98; TNAP act hiacc: inactive; TNAP inh hi DEA: inactive

Results for O=C(CCl)NN=C(c1ccccc1)c1ccccc1 ?
TNAP inh noacc: inactive; Lmaj promast: 100; TNAP act hiacc: inactive; TNAP inh hi DEA: inactive

How did CCOc1cc(-c2cc(-c3ccc(C)cc3)nc(N)c2C#N)ccc1O do in these assays?
HCT116 PTEN-null: inactive; TNAP inh noacc: inactive; bCat KO growth: inactive; Lmaj promast: inactive; TNAP act hiacc: inactive; TNAP inh hi DEA: inactive

What do the screens show for `C#CCn1cc(/C=N/Nc2nc3ccccc3[nH]2)c2ccccc21`?
HCT116 PTEN-null: inactive; TNAP inh noacc: inactive; bCat KO growth: inactive; Lmaj promast: 100.5; TNAP act hiacc: inactive; TNAP inh hi DEA: inactive

Results for CNS(=O)(=O)c1ccc(N=Cc2c(C)[nH]n(-c3ccc(C)cc3C)c2=O)cc1 ?
TNAP inh noacc: inactive; Lmaj promast: inactive; TNAP act hiacc: inactive; TNAP inh hi DEA: inactive

What do the screens show for `CC(C)(C)c1ccc(/C=N/OCC(=O)NCc2ccc(F)cc2)cc1`?
HCT116 PTEN-null: inactive; TNAP inh noacc: inactive; bCat KO growth: inactive; Lmaj promast: inactive; TNAP act hiacc: inactive; TNAP inh hi DEA: inactive

How did CS(=O)(=O)c1ccc(C(=O)OCC(=O)NC2CCS(=O)(=O)C2)cc1[N+](=O)[O-] (centres undefined) do in these assays?
TNAP inh noacc: inactive; Lmaj promast: inactive; TNAP act hiacc: inactive; TNAP inh hi DEA: inactive

Results for COc1cc(/C=N/NC(=O)c2ccoc2C)cc(OC)c1O ?
HCT116 PTEN-null: inactive; TNAP inh noacc: inactive; bCat KO growth: inactive; Lmaj promast: inactive; TNAP act hiacc: inactive; TNAP inh hi DEA: inactive

How did COc1ccccc1N/C=C/C(=C(C#N)C#N)N(C)C do in these assays?
TNAP inh noacc: inactive; Lmaj promast: inactive; TNAP act hiacc: inactive; TNAP inh hi DEA: inactive

How did COCCNC(=O)c1ccc(CN2CCc3ccccc3C2)cc1 do in these assays?
HCT116 PTEN-null: inactive; TNAP inh noacc: inactive; bCat KO growth: inactive; Lmaj promast: inactive; TNAP act hiacc: inactive; TNAP inh hi DEA: inactive

What do the screens show for `COc1ccc2nc(SCC(=O)Nc3ccccc3)[nH]c2c1`?
HCT116 PTEN-null: inactive; TNAP inh noacc: inactive; bCat KO growth: inactive; Lmaj promast: inactive; TNAP act hiacc: inactive; TNAP inh hi DEA: inactive

How did O=C(CC12CC3CC(CC(C3)C1)C2)NC(=S)NCc1ccco1 do in these assays?
TNAP inh noacc: inactive; Lmaj promast: 93.3; TNAP act hiacc: inactive; TNAP inh hi DEA: inactive

How did COc1cc2c(cc1NC(=O)C(C)OC(=O)c1ccc(S(=O)(=O)Nc3ccccc3Cl)cc1)oc1ccccc12 (centres undefined) do in these assays?
TNAP inh noacc: inactive; Lmaj promast: inactive; TNAP act hiacc: inactive; TNAP inh hi DEA: inactive

Results for CCCCN(C(=S)NC(=O)c1cc(OC)c(OC)c(OC)c1)c1c(N)n(Cc2ccccc2)c(=O)[nH]c1=O ?
HCT116 PTEN-null: inactive; TNAP inh noacc: inactive; bCat KO growth: inactive; Lmaj promast: inactive; TNAP act hiacc: inactive; TNAP inh hi DEA: inactive

What do the screens show for `COC(=O)C(=C/C(C)=C/c1cccnc1)C(=O)OC`?
TNAP inh noacc: inactive; Lmaj promast: 70.9; TNAP act hiacc: inactive; TNAP inh hi DEA: inactive

How did O=C1CCCc2c1[nH]c1ccc(CN3CCCCC3)cc21 do in these assays?
HCT116 PTEN-null: inactive; TNAP inh noacc: inactive; bCat KO growth: inactive; Lmaj promast: 59; TNAP act hiacc: inactive; TNAP inh hi DEA: inactive

What do the screens show for `CCn1c(-c2ccccc2)csc1=Nc1ccc(S(=O)(=O)O)cc1`?
HCT116 PTEN-null: inactive; TNAP inh noacc: inactive; bCat KO growth: inactive; Lmaj promast: 55; TNAP act hiacc: inactive; TNAP inh hi DEA: inactive

Results for O=C(COC(=O)C1CCCN1C(=O)C12CC3CC(CC(C3)C1)C2)c1ccc(Br)cc1 (centres undefined) ?
HCT116 PTEN-null: inactive; TNAP inh noacc: inactive; bCat KO growth: inactive; Lmaj promast: inactive; TNAP act hiacc: inactive; TNAP inh hi DEA: inactive

What do the screens show for `COc1cc(NC(=O)COc2ccc(Cl)cc2)ccc1-c1cc2ccccc2oc1=O`?
HCT116 PTEN-null: inactive; TNAP inh noacc: inactive; bCat KO growth: inactive; Lmaj promast: 63; TNAP act hiacc: inactive; TNAP inh hi DEA: inactive

Results for CSc1ccc(/C=C/C(=O)c2ccc(NC(C)=O)cc2)cc1 ?
HCT116 PTEN-null: inactive; TNAP inh noacc: inactive; bCat KO growth: inactive; Lmaj promast: 57; TNAP act hiacc: inactive; TNAP inh hi DEA: inactive

How did c1ccc(COc2ccc(OCCN3CCCC3)cc2)cc1 do in these assays?
HCT116 PTEN-null: inactive; TNAP inh noacc: inactive; bCat KO growth: inactive; Lmaj promast: 100; TNAP act hiacc: inactive; TNAP inh hi DEA: inactive
